Activity calls are given as the source filed them. No cut-off for these calls is given here.
Legend:
Candida parapsilosis [1] = assay: Increase in CGD gene ortholog accession number orf19.7353 expression in Candida parapsilosis CLIB214 at 50 uM after 2 hrs by microarray based transcriptional profiling relative to control; format: functional
Procedure, shortened: (§1)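 Strain CLIB214 grown overnight in YPD at 30°C, diluted to A600 0.2 in fresh YPD at 30°C. After 4 h (A600 0.8), farnesol (40 mM methanol stock) added to 50 μM final, or an equal methanol volume as control; cells harvested 2 h later. RNA was accepted only with a 28S/18S ratio of 1.6–2.2. Cy3/Cy5-dCTP-labelled cDNA was made from 25 μg total RNA. Hybridisation was to duplicate-spotted 68-mer oligo arrays (3,849 genes) at 42°C for about 16 h. Six individual comparisons.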

Candida parapsilosis [2] = assay: Increase in CGD gene ortholog accession number orf19.3185 expression in Candida parapsilosis CLIB214 at 50 uM after 2 hrs by microarray based transcriptional profiling relative to control; format: functional; procedure, shortened: as §1
Candida parapsilosis [3] = assay: Decrease in CGD gene ortholog accession number orf19.4449 expression in Candida parapsilosis CLIB214 at 50 uM after 2 hrs by microarray based transcriptional profiling relative to control; format: functional
Procedure, shortened: (§2)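 Cells in YPD at 30°C treated with 50 μM farnesol at 4 h, with a methanol control. RNA harvested 2 h later and kept only if 28S/18S ratio was 1.6–2.2 with no degradation. 25 μg total RNA oligo-dT primed and labeled with Cy3/Cy5-dCTP. Labeled cDNA hybridized about 16 h at 42°C to duplicate-spotted 68-mer oligo arrays. Six individual comparisons analyzed statistically.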

Candida parapsilosis [4] = assay: Increase in KEX2 gene expression in Candida parapsilosis CLIB214 at 50 uM after 2 hrs by microarray based transcriptional profiling relative to control; format: functional
Procedure, shortened: (§3)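 Strain grown overnight in YPD at 30°C, diluted to A600 0.2 in YPD at 30°C; farnesol (40 mM methanol stock) added at 4 h (A600 0.8), final 50 μM; methanol-only control. Cells collected 2 h later for RNA. Labelled cDNA from 25 μg total RNA (Cy3/Cy5-dCTP) hybridized to 68-mer oligo arrays at 42°C ~16 h; six individual comparisons analysed statistically.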

Candida parapsilosis [5] = assay: Increase in CGD gene ortholog accession number orf19.854 expression in Candida parapsilosis CLIB214 at 50 uM after 2 hrs by microarray based transcriptional profiling relative to control; format: functional; procedure, shortened: as §3
Candida parapsilosis [6] = assay: Increase in PDB1 gene expression in Candida parapsilosis CLIB214 at 50 uM after 2 hrs by microarray based transcriptional profiling relative to control; format: functional; procedure, shortened: as §3
Candida parapsilosis [7] = assay: Decrease in CGD gene ortholog accession number orf19.3051 expression in Candida parapsilosis CLIB214 at 50 uM after 2 hrs by microarray based transcriptional profiling relative to control; format: functional; procedure, shortened: as §2
Candida parapsilosis [8] = assay: Decrease in CGD gene ortholog accession number orf19.2517 expression in Candida parapsilosis CLIB214 at 50 uM after 2 hrs by microarray based transcriptional profiling relative to control; format: functional; procedure, shortened: as §2
Candida parapsilosis [9] = assay: Decrease in CGD gene ortholog accession number orf19.4253 expression in Candida parapsilosis CLIB214 at 50 uM after 2 hrs by microarray based transcriptional profiling relative to control; format: functional; procedure, shortened: as §2
Candida parapsilosis [10] = assay: Increase in CGD gene ortholog accession number orf19.1026 expression in Candida parapsilosis CLIB214 at 50 uM after 2 hrs by microarray based transcriptional profiling relative to control; format: functional; procedure, shortened: as §1
Candida parapsilosis [11] = assay: Decrease in CGD gene ortholog accession number orf19.6744 expression in Candida parapsilosis CLIB214 at 50 uM after 2 hrs by microarray based transcriptional profiling relative to control; format: functional; procedure, shortened: as §1
Candida parapsilosis [12] = assay: Decrease in CGD gene ortholog accession number orf19.194 expression in Candida parapsilosis CLIB214 at 50 uM after 2 hrs by microarray based transcriptional profiling relative to control; format: functional; procedure, shortened: as §2
Candida parapsilosis [13] = assay: Decrease in CGD gene ortholog accession number orf19.2328 expression in Candida parapsilosis CLIB214 at 50 uM after 2 hrs by microarray based transcriptional profiling relative to control; format: functional; procedure, shortened: as §2
Candida parapsilosis [14] = assay: Increase in CGD gene ortholog accession number orf19.7235 expression in Candida parapsilosis CLIB214 at 50 uM after 2 hrs by microarray based transcriptional profiling relative to control; format: functional; procedure, shortened: as §1
Candida parapsilosis [15] = assay: Increase in ERG7 gene expression in Candida parapsilosis CLIB214 at 50 uM after 2 hrs by microarray based transcriptional profiling relative to control; format: functional; procedure, shortened: as §3
Candida parapsilosis [16] = assay: Decrease in CGD gene ortholog accession number orf19.4947 expression in Candida parapsilosis CLIB214 at 50 uM after 2 hrs by microarray based transcriptional profiling relative to control; format: functional; procedure, shortened: as §2
Candida parapsilosis [17] = assay: Increase in CGD gene ortholog accession number orf19.6117 expression in Candida parapsilosis CLIB214 at 50 uM after 2 hrs by microarray based transcriptional profiling relative to control; format: functional; procedure, shortened: as §1
Candida parapsilosis [18] = assay: Decrease in CGD gene ortholog accession number orf19.2366 expression in Candida parapsilosis CLIB214 at 50 uM after 2 hrs by microarray based transcriptional profiling relative to control; format: functional; procedure, shortened: as §2
Candida parapsilosis [19] = assay: Antifungal activity against Candida parapsilosis CLIB214 assessed as induction of cell death at 50 uM added 4 hrs after […] growth after 2 hrs by colony counting method; format: functional
Procedure, shortened: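 Type strain grown overnight in YPD at 30°C, diluted to A600 0.2 in YPD; farnesol (40 mM stock in methanol) added at a final 50 μM, with a methanol-only control. Viability was measured by CFU counts taken 1 h and 2 h after addition.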

Candida parapsilosis [20] = assay: Reduction in GCN3 gene expression in Candida parapsilosis CLIB214 by RT-PCR; format: functional
Procedure, shortened: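 Cultures in YPD at 30°C, diluted to A600 0.2; 50 μM farnesol (final) or methanol added at 4 h, RNA harvested 2 h later. RT-PCR: 95°C hot start 1 min 30 s, then 26 cycles (95°C 40 s, 55°C 2 min, 72°C 3 min), final 72°C 5 min; each gene signal normalized to ACT1.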

Candida parapsilosis [21] = assay: Antifungal activity against Candida parapsilosis CLIB214 assessed as growth inhibition at 50 uM added after 2 hrs of bacterial growth measured after 4 hrs; format: functional; details: Lodderomyces parapsilosis
Procedure, shortened: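 Overnight YPD culture at 30°C diluted to A600 0.2 in YPD. Farnesol added to 50 μM final at 2, 4, 6 or 8 h of growth (A600 about 0.8 at 4 h, 2.3 at 6 h, 6 at 8 h). Growth compared with methanol controls by A600 or cell counts.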

Candida parapsilosis [22] = assay: Decrease in PIKA gene expression in Candida parapsilosis CLIB214 at 50 uM after 2 hrs by microarray based transcriptional profiling relative to control; format: functional; procedure, shortened: as §1
Candida parapsilosis [23] = assay: Antifungal activity against Candida parapsilosis CLIB214 assessed as growth inhibition in presence of 10% fetal calf serum at 30 degC; format: functional, organism-based
Procedure, shortened: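 YPD cultures started at A600 0.2, supplemented with 10% (vol/vol) fetal calf serum, and grown at 30°C or 37°C. Farnesol added with the serum. Growth monitored by A600 or cell counting.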

Q: How did the “fold change (FC)” value (Candida parapsilosis [1]) turn out when `CC(C)=CCC/C(C)=C/CC/C(C)=C/CO` [FARNESOL] was run?
A: 2.14

Q: And the “fold change (FC)” value (Candida parapsilosis [2])?
A: 1.6

Q: And the “fold change (FC)” value (Candida parapsilosis [3])?
A: 1.59

Q: What about the “fold change (FC)” value (Candida parapsilosis [4]) of the same compound?
A: 1.57

Q: What about the “fold change (FC)” value (Candida parapsilosis [5]) of the same compound?
A: 1.69

Q: And the “fold change (FC)” value (Candida parapsilosis [6])?
A: 1.7

Q: And the “fold change (FC)” value (Candida parapsilosis [7])?
A: 1.67

Q: And the “fold change (FC)” value (Candida parapsilosis [8])?
A: 1.69

Q: What about the “fold change (FC)” value (Candida parapsilosis [9]) of the same compound?
A: 1.63

Q: What about the “fold change (FC)” value (Candida parapsilosis [10]) of the same compound?
A: 1.55

Q: And the “fold change (FC)” value (Candida parapsilosis [11])?
A: 1.66

Q: What about the “fold change (FC)” value (Candida parapsilosis [12]) of the same compound?
A: 1.84

Q: What about the “fold change (FC)” value (Candida parapsilosis [13]) of the same compound?
A: 1.5

Q: And the “fold change (FC)” value (Candida parapsilosis [14])?
A: 1.56

Q: What about the “fold change (FC)” value (Candida parapsilosis [15]) of the same compound?
A: 1.68

Q: What about the “fold change (FC)” value (Candida parapsilosis [16]) of the same compound?
A: 1.58

Q: What about the “fold change (FC)” value (Candida parapsilosis [17]) of the same compound?
A: 1.6

Q: And the “fold change (FC)” value (Candida parapsilosis [18])?
A: 3.21

Q: What about the Activity (Candida parapsilosis [19]) of the same compound?
A: 20%

Q: What about the “fold change (FC)” value (Candida parapsilosis [20]) of the same compound?
A: 1.54

Q: What about the inhibition at 50 µM (Candida parapsilosis [21]) of the same compound?
A: 71%

Q: What about the “fold change (FC)” value (Candida parapsilosis [22]) of the same compound?
A: 1.65

Q: And the Activity (Candida parapsilosis [23])?
A: inactive
